IC50 and IC90 data for 16 compounds are collected here from ChEMBL document CHEMBL1129960, “Design, synthesis, and antiviral evaluation of 2-substituted 4,5-dichloro- and 4,6-dichloro-1-beta-D-ribofuranosylbenzimidazoles as potential agents for human cytomegalovirus infections” (J Med Chem, 1997).

One assay relates to Human alphaherpesvirus 1. Kind of assay: Antiviral activity was measured by plaque assay against HSV-1 virus by ELISA method. It counts as functional, organism-based. Summed up: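 HSV-1 (KOS) in BSC-1 cells, 10 000 cells/well seeded in MEM(E) + 10% calf serum, overnight at 37 °C; drug in quadruplicate plus 100 pfu/well virus; 3 days at 37 °C. ELISA read-out with HRP-rabbit anti-HSV-1 and TMB, absorbance at 450/570 nm. Percent reduction vs virus-only wells; IC50 by linear regression on log concentration.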

The subject of the next assay is KB. Description: Inhibition of KB cell growth was determined. Type of assay: functional, cell-based. The following applies: Homo sapiens. Put shortly: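 KB cells seeded at 3000–5000/well and incubated overnight; compound at 6–8 concentrations in quadruplicate; 48 h at 37 °C in CO2, about two population doublings. Ethanol fixation, 0.1% crystal violet stain, acidified ethanol elution, read at 570 nm. IC50 by linear regression vs log concentration.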

The next assay concerns HFF. Kind of assay: Visual cytotoxicity was scored on HFF cells at time of HCMV plaque enumeration. Type of assay: functional, cell-based. The following applies: Homo sapiens. Put shortly:
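Uninfected stationary HFF cells from the HCMV plaque assay plates, inspected microscopically for cytotoxicity at the time plaques were counted (7–10 days, 37 °C).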

For assay [1], the system named is Human betaherpesvirus 5. Kind of assay: Concentration required for 50% inhibition of HCMV replication was measured using a Plaque reduction assay. It counts as functional, organism-based. Summed up: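 HCMV Towne (P0) plaque reduction in HFF cells, ~100 pfu/cm². After adsorption, compound in growth medium at 4–8 concentrations in duplicate wells; 7–10 days at 37 °C. Crystal violet stain, microscopic plaque count. Percent plaque reduction vs no-drug wells; IC50 by linear regression vs log concentration.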
For orientation: Plaque reduction counts the foci of infection that form in a cell layer.

In assay [2] the test system is Human betaherpesvirus 5. Description: Concentration required for 90% inhibition of HCMV replication was measured using a yield reduction assay. It counts as functional. Summed up: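 HCMV yield reduction in HFF cells infected at moi 0.5–1 pfu/cell. Compound in duplicate as 1:3 serial dilutions from 100 to 0.05 μM; 7 days at 37 °C. One freeze-thaw, then progeny titered by plaque count on secondary HFF plates (1:3 dilutions). IC90 from regression of percent inhibition vs log concentration.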

For the compound `Clc1cc(Cl)c2[nH]c(Cl)nc2c1`, the IC50 (as a rule, the midpoint of a concentration-inhibition curve) in the assay with Human alphaherpesvirus 1 is greater than 100 µM; in the assay on KB it was greater than 100 µM; in the assay with HFF it was 32 µM; with Human betaherpesvirus 5 [1], 5.1 µM.
With `Clc1nc2c(Cl)c(Cl)ccc2[nH]1`, the IC50 with Human alphaherpesvirus 1 was greater than 100 µM; in the assay with KB it was 80 µM; in the assay on HFF, 32 µM; with Human betaherpesvirus 5 [1], 8 µM.
In the case of `OC[C@H]1O[C@H](n2c(Br)nc3cc(Cl)c(Cl)cc32)[C@@H](O)[C@H]1O`, in the assay with Human betaherpesvirus 5 [2], it took 0.2 µM to reach the 90% level (IC90). Further, the IC50 in the assay on KB was greater than 100 µM.
Consider `Nc1nc2c(Cl)cc(Cl)cc2[nH]1`, for which the figures for the IC50 with Human alphaherpesvirus 1, with HFF and in the assay with Human betaherpesvirus 5 [1] were greater than 100 µM, 100 µM and greater than 100 µM, respectively.
For `OC[C@H]1O[C@@H](n2c(Cl)nc3cc(Cl)c(Cl)cc32)[C@H](O)[C@@H]1O`, in the assay on Human betaherpesvirus 5 [2], the concentration for an effect of 90% (IC90) (as a rule, the concentration at which the effect reaches the 90% level) came to 1.4 µM.
In the case of `CSc1nc2c(Cl)cc(Cl)cc2n1C1O[C@H](CO)[C@@H](O)[C@H]1O` (stereo partly drawn), the IC50 with Human alphaherpesvirus 1 is greater than 300 µM; with KB, 270 µM; in the assay with HFF, 150 µM; in the assay with Human betaherpesvirus 5 [1], 110 µM.
`[N-]=[N+]=Nc1nc2c(Cl)cc(Cl)cc2n1C1O[C@H](CO)[C@@H](O)[C@H]1O` (stereo partly drawn) returned an IC90 with Human betaherpesvirus 5 [2] of 41 µM. Further, the IC50 was greater than 100 µM in the assay on HFF and 110 µM with Human betaherpesvirus 5 [1].
Consider `OC[C@H]1OC(n2c(Br)nc3c(Cl)c(Cl)ccc32)[C@H](O)[C@@H]1O` (stereo partly drawn), for which the IC50 in the assay with Human alphaherpesvirus 1 was greater than 100 µM; in the assay with KB, greater than 100 µM; in the assay with HFF, 161 µM; in the assay with Human betaherpesvirus 5 [1] it was 2.4 µM. The compound also gave an IC90 in the assay on Human betaherpesvirus 5 [2] of 1 µM.
Consider `Nc1nc2c(Cl)cc(Cl)cc2n1C1O[C@H](CO)[C@@H](O)[C@H]1O` (stereo partly drawn), for which the half-maximal inhibitory concentration (IC50) is greater than 300 µM in the assay on Human alphaherpesvirus 1, greater than 300 µM with KB, greater than 100 µM in the assay on HFF and greater than 100 µM with Human betaherpesvirus 5 [1]. The compound also displayed an IC90 with Human betaherpesvirus 5 [2] greater than 100 µM.
Take `OC[C@H]1OC(n2c(Cl)nc3c(Cl)cc(Cl)cc32)[C@H](O)[C@@H]1O` (stereo partly drawn): the half-maximal inhibitory concentration (IC50) in the assay on Human alphaherpesvirus 1 was greater than 300 µM; with KB, 230 µM; with HFF it was 77 µM; with Human betaherpesvirus 5 [1] it was 10 µM. The same compound yielded an IC90 with Human betaherpesvirus 5 [2] of 4.5 µM.
For `OC[C@H]1OC(n2c(S)nc3c(Cl)cc(Cl)cc32)[C@H](O)[C@@H]1O` (stereo partly drawn), the IC50 with Human alphaherpesvirus 1 is greater than 300 µM; in the assay on KB it was greater than 300 µM; in the assay on HFF it was greater than 100 µM; in the assay on Human betaherpesvirus 5 [1], greater than 100 µM.
Turning to `OC[C@H]1OC(n2c(Cl)nc3c(Cl)c(Cl)ccc32)[C@H](O)[C@@H]1O` (stereo partly drawn), the IC50 in the assay on Human alphaherpesvirus 1 was greater than 100 µM; with KB, greater than 100 µM; in the assay with HFF, greater than 100 µM; in the assay on Human betaherpesvirus 5 [1], 16 µM. This compound also displayed an IC90 with Human betaherpesvirus 5 [2] of 6 µM.
`OC[C@H]1OC(n2c(SCc3ccccc3)nc3c(Cl)cc(Cl)cc32)[C@H](O)[C@@H]1O` (stereo partly drawn): the IC50 with Human alphaherpesvirus 1 was 140 µM; in the assay on KB, 122 µM; in the assay on HFF, 32 µM; in the assay with Human betaherpesvirus 5 [1], 41 µM.
As for `OC[C@H]1OC(n2c(Br)nc3c(Cl)cc(Cl)cc32)[C@H](O)[C@@H]1O` (stereo partly drawn), the concentration for half-maximal inhibition (IC50) in the assay on Human alphaherpesvirus 1 was greater than 300 µM; in the assay on KB, 150 µM; with HFF, 127 µM; with Human betaherpesvirus 5 [1] it was 1.6 µM. For the same compound, the IC90 in the assay on Human betaherpesvirus 5 [2] stood at 2.1 µM.
With `O=C(O)P(=O)(O)O` [FOSCARNET], the IC50 in the assay with HFF is greater than 100 µM.
In turn, `Nc1nc2c(ncn2COC(CO)CO)c(=O)[nH]1` [GANCICLOVIR] returned a 90% effect concentration (IC90) in the assay with Human betaherpesvirus 5 [2] of 1.6 µM. For the same compound, the IC50 with KB and in the assay on HFF was greater than 100 µM throughout.
